Reference: ChEMBL document CHEMBL4513216, “Probing the Open Global Health Chemical Diversity Library for Multistage-Active Starting Points for Next-Generation Antimalarials” (ACS Infect Dis, 2020)

Assay: Toxicity liver stage against HepG2, at 10uM
Format: cell-based
Design: test concentration 10 uM, cell line HepG2-A16-CD81EGFP
Conditions: human, HepG2-A16-CD81EGFP cells; read-out: INHIBITION
Method in brief: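 Uninfected HepG2-A16-CD81EGFP cells, 3 × 10^3 per well, 1536-well, plated on prespotted compound at 10 μM final, parasite-free screening media added to match infected plates; puromycin 10 μM positive, DMSO 0.5% negative; run in parallel with 48 h PbLuc assay at 37 °C, 5% CO2; viability by CellTiter-Glo luminescence, normalized to controls.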

SMILES	cytotoxicity at 10 µM
O=C1c2c(O)cc(O)cc2O[C@@H](c2ccc(O)cc2)[C@@H]1O	-0.639%
CCOC(=O)N1CC(=O)N(Cc2ccc(OC)cc2)CC(O)C1 (stereo not given)	-2.67%
CNCc1cc(C)n(-c2ccccc2OC)c1C	-45%
COCCN1C(=O)c2ccc(C(=O)NCCc3c[nH]cn3)cc2C1=O	-7.13%
Cc1ccc(S(=O)(=O)c2ncccc2CN2CCN(C)CC2)cc1	-51.3%
Cc1ccc(S(=O)(=O)c2ncccc2CN2CCN(CCO)CC2)cc1	-49.1%
Cc1cc(=O)[nH]c(-n2nc(C3CC3)cc2N)n1	-4.84%
Cc1cc(=O)n(CCNS(=O)(=O)c2cccc(C(F)(F)F)c2)cn1	-6.98%
Cc1nsc(C(=O)NCCc2ccc(S(N)(=O)=O)cc2)n1	7.11%
CC(C)CN1C(=O)CO[C@@H]2CN(C(=O)NC(C)C)C[C@H]21	-5.27%
Nc1ncccc1C(=O)NCc1cccc(Br)c1	42.6%
Cc1c(C)n(Cc2ccncc2)c2nc3c(c(N)c12)CCCCC3	1.26%
CCC(=O)c1ccc(Br)cc1NN1c2cc(Br)ccc2C(=O)C1(C)OC (stereo not given)	78.6%
O=C(CCn1ncc2c(Cl)cccc21)NCC1CC1	10.6%
Cc1cccc(OCc2ccc(C(=O)N3N=CCC3(O)C(F)(F)F)o2)c1 (stereo not given)	25.2%
CCn1cc(-c2cc(C(F)(F)F)nc(NC3CCCC3)n2)c(C)n1	2.33%
c1ccc(CCN2CCCC2c2cccc(Nc3nccs3)n2)cc1 (stereo not given)	8.91%
CCOc1ccc([C@@H]2N[C@H](c3nccs3)Cc3ccsc32)cc1OC	38%
CCCS(=O)(=O)N1CCC(n2nc(-c3cc(C)oc3C)ccc2=O)CC1	14.6%
Cc1cc(-c2cnc(NCc3cccnc3)nc2C(C)C)on1	19.2%
COc1c(CNCCc2c[nH]c3cc(F)ccc23)c(C)nn1C	-7.53%
Cc1cc(CNC(=O)c2cc(NC(=O)C(C)C)ccc2Cl)no1	13.6%

SMILES	cytotoxicity at 10 µM
CN1CCC(N(Cc2ccco2)S(=O)(=O)c2cc(Br)ccc2Br)CC1	-17.7%
Cc1ccc(OCC(=O)NS(=O)(=O)Cc2ccccc2)cc1	2.07%
CCNC(=O)CN(CC)C(=O)c1cccc(Nc2cnn(C)c2)c1	7.68%
Cc1nc(COC(=O)c2cccc3c2OCCO3)no1	5.55%
CCc1ccc(CCC(=O)N2CCC(=O)Nc3cccnc32)cc1	-46.7%
O=C(NCc1cccnc1OCC(F)(F)F)N1CCOCC1	-43.4%
Cc1ccccc1CC(C)(C)NC(=O)CCOc1cccc(C(N)=O)c1	-4.07%
CCS(=O)(=O)Cc1nc(-c2cnn3c(C)cc(C)nc23)no1	-4.79%
NC(=O)C1CN(c2ccc(Br)cn2)CCO1 (stereo not given)	0.105%
O=C(NCCN1CCOCC1)C(OC1CCCC1)c1ccccc1 (stereo not given)	-2.99%
CCOC(=O)C1CCN(C(=O)CN2CCCC2c2ccccc2C)CC1 (stereo not given)	7.97%
CC(=O)N(Cc1ncc(C)o1)C1CCN(Cc2ccc(F)c(F)c2)C1 (stereo not given)	13.4%
COc1ccc(NC(=O)CCC(C)C)c(N2CCN(C(C)=O)CC2)n1	8.43%
Cc1ccc(C(CNCc2ccc(C#N)cc2)N2CCOCC2)s1 (stereo not given)	15.3%
COCc1nc2cc(NCc3scnc3C)ccc2o1	18.6%
Cc1cc(C(=O)Nc2ccc3oc(=O)n(CCN(C)C)c3c2)c(C)o1	-2.22%
Cc1nn(C)c(C)c1C1CCCN1c1ncnc2sccc12 (stereo not given)	44.1%
CCOc1cc(CN(C)Cc2ccccc2)ccc1OC(F)F	-14.7%
Cc1c(C(C)NC(=O)N2CCN(C3CCCC3)CC2)cnn1C (stereo not given)	3.02%
N#CCSCCCN1CCN(C(=O)c2ccccc2F)CC1	-147%
Cc1noc(-c2ccnc(N3CCC(CN4CCOCC4)CC3)c2)n1	-2.11%
CCC(C)(COc1ncccc1Cl)NCC(=O)NC1CCCCC1 (stereo not given)	0.651%

SMILES	cytotoxicity at 10 µM
CCN(CC)S(=O)(=O)N(C)Cc1ccncc1	0.52%
CN1CCN(c2ccc(CO)cc2F)CC1	-42%
Cc1ncsc1CNC(=O)NCC1(c2ccc3c(c2)OCO3)CC1	14.3%
COc1ccc(CNc2c(C)nn(C(C)C)c2C)cc1	-37.1%
Cc1ccc2cc(C(=O)N3CCN(C(=O)N(C)C)CC3)ccc2n1	-52.1%
O=C(CN1CCCCC1Cn1cncn1)NC1CCN(C2CC2)CC1 (stereo not given)	-19.3%
CC(C)(C)c1ccc(C2(C(=O)NCCS(N)(=O)=O)CC2)cc1	0.515%
Cc1nc2c(c(NC3CC3)n1)CCN(C(=O)C1(C#N)CC1)CC2	-104%
Cc1cccc(C(=O)N2CCC3(CC2)CC(c2cnn(C)c2)CO3)c1 (stereo not given)	-78.7%
CNC(=O)N1CCc2nc(C(=O)NCc3cccc(OC)c3)sc2CC1	-84.2%
CN1CCCN(c2nccc(-c3c[nH]nc3C3CCCCC3)n2)CC1	0.746%
CCNC(=O)[C@@H]1C[C@H](NC(=O)c2ccc(C)s2)CN1Cc1ccc(C)o1	-5.39%
CC(C)c1nnsc1CN1CCc2[nH]nc(-c3ccc(F)c(F)c3)c2C1	25.9%
Cc1ccc(-c2ccnc(N3CCC4(CC3)CNC(=O)C4)n2)c(C)n1	-5.3%
CN(Cc1ccc(-n2cccn2)cc1)C[C@@H]1CCCN2CCCC[C@H]12	0.537%
CCc1cnc(N)nc1NCCC(=O)NC1CCCCC1	-42.1%
CCc1ccc(C(=O)N2CCC3(CCC(=O)N(CCN(C)C)C3)CC2)[nH]1	5.96%
Cc1ccc2nc(CN(C)Cc3n[nH]c4c3CCCCC4)[nH]c2c1C	17.1%
COc1ccc2c(c1)OCC(CNc1cc(N)nc(SC)n1)C2 (stereo not given)	34.4%
COc1cccc(OC2CN(C(=O)CCn3cnc4ccccc43)C2)c1	3.67%
Cc1nc(CC(=O)NCc2csc(N3CCCC3)n2)cs1	-5.26%
Cc1ccc2nc(CN3CCC(O)(CN4CCCC4)CC3)cc(O)c2c1	-51.9%

SMILES	cytotoxicity at 10 µM
Cc1ncnc(NCC(C)N(C)c2ccccc2)c1C (stereo not given)	60.3%
c1ccc(C(Cn2cnnc2)N2CCOCC2)nc1 (stereo not given)	0.997%
CS(=O)(=O)c1ccc(CN2CCCC3(C2)C(=O)Nc2ccccc23)cc1 (stereo not given)	-1.3%
CC(C)C1CN(c2cccc(C#N)n2)CCCN1Cc1ccc(F)cc1 (stereo not given)	10%
COc1ccc(Cl)cc1-n1nc(C2CCCC2)nc1Cn1cnnn1	-15.5%
CN(Cc1cc(C2CC2)[nH]n1)C(=O)C(c1cccnc1)N1CCCC1 (stereo not given)	-48.1%
CCN1CCC(CC(=O)NCc2nc(C)cc(C)n2)CC1	-8.75%
O=C(NCC1CCCO1)c1coc(Cn2cnc3ccccc32)n1 (stereo not given)	-3.67%
CN(Cc1n[nH]c2c1CCC2)C(=O)c1cccc(CCC(C)(C)O)c1	3.01%
CN1CCN(Cc2n[nH]c(=O)n2CC2CCCCC2)CC1	-47.9%
c1ccc(C2CN(C3CC3)CC3(CCN(Cc4cscn4)CC3)C2)cc1 (stereo not given)	5.58%
CNc1ccc(C(=O)N(C)Cc2ccc3ccccc3n2)cn1	1.5%
O=C1CC2(CCN(CC3CC3)CC2)CN1Cc1cc(F)cc(F)c1	2.34%
COc1ccccc1N1CC(NC(=O)c2cc(C(C)C)nn2C)CC1=O (stereo not given)	52.4%
Cc1ccccc1-n1cc(C2=CCN(CCn3cc[nH]c3=O)CC2)cn1	16.5%
Cc1nc[nH]c1CN1CCOC(c2ccc(Cl)c(Cl)c2)C1 (stereo not given)	0.833%
Cc1ccc(-c2c(C(=O)NC3CCN(C)CC3)csc2C)cc1	-130%
CCc1ccc(C(=O)N2CCN(Cc3ccc(F)cc3)CC2)s1	13.4%
O=C(Cc1ccccc1F)NCCN1CCOCC1	-46.1%
CN(c1ccc(C(=O)NCCCN2CCCCC2)c(Cl)c1)S(C)(=O)=O	-0.313%
O=C1CC(c2ccccc2F)c2c(n(C3CCCC3)[nH]c2=O)N1 (stereo not given)	-5.07%
COc1cccc(CC(=O)N2CCC3(CC2)OCCCC3O)c1OC (stereo not given)	-5.7%

SMILES	cytotoxicity at 10 µM
O=C1CC(c2ccc(F)cc2)c2cnn(C3CCCC3)c2N1 (stereo not given)	3.82%
CSCCC1c2nc[nH]c2CCN1Cc1cc(Cl)ccc1O (stereo not given)	23.3%
COc1ccc(CCN2CCCC(CN(C)Cc3ccc(C)o3)C2)cc1 (stereo not given)	-14.5%
Cc1cnn(CC2CN(Cc3cccc(OC(C)C)c3)CCO2)c1 (stereo not given)	-4.83%
O=C1NCCN1C1CCN(CCOc2cccc3ccccc23)CC1	-5.72%
CN(C)c1cc(CNC(=O)Nc2ccc(N3CCCC3)nc2)ccn1	-0.338%
Cc1ccc(C(=O)N2CCC(Oc3ccc(C)c(C)c3)CC2)c(=O)[nH]1	12.9%
Cc1csc(N2CCCN(C(=O)Cc3ccc(C)s3)CC2)n1	-12%
CC(C(=O)Nc1cccc(N2CCCCC2)c1)n1cncn1 (stereo not given)	-7.3%
CN(C)c1cc(CNC(=O)c2cn(-c3ccc(F)cc3)nn2)ccn1	11.5%
CC(C)(C)C(O)CN1CCN(C(=O)c2cccc3[nH]ncc23)CC1 (stereo not given)	5.93%
CC1N(C)C(=O)COC12CCN(Cc1nccs1)CC2 (stereo not given)	-124%
Cc1cc(C(=O)N2CCn3cc(CN4CCOCC4)nc3C2)no1	-75.7%
Cc1cc(CN2C[C@@H]3COC[C@]3(CNC(=O)N3CCCC3)C2)no1	-77.5%
CC(C)NC(=O)N1CCN(CC2CC2)CC2(CNC(=O)C2)C1 (stereo not given)	2.52%
COCCN1CCc2cc(C(=O)NC(C)C)c(NCC3CC3)nc2CC1	3.22%
Cc1cccc(CN2C(=O)CC[C@@H]3[C@H]2CCN3Cc2ccc(F)cc2)n1	-72.1%
Cc1ccc(CN2CCC3(CC2)CN(c2ccccc2)C(=O)CO3)o1	-116%
O=C(N1CCCC1)N1CCC2(CCCN(CCOc3ccccc3)C2)C1 (stereo not given)	11.3%
c1ccc(N2CCCC3(COCCN(c4nccs4)C3)C2)nc1 (stereo not given)	-8.89%
CC(C)CN1CCC2(COCc3cnc(-c4ccccc4)nc32)C1 (stereo not given)	-103%
CN(Cc1cccnc1)C1CC2(CCN(Cc3cccnc3)CC2)C1	-87.2%
